SIRT5 block – sirtuin-5 (human) deacylase inhibition. Q9NXA8. Purified SirT5, succinyl-peptide AMC, trypsin-coupled fluorescence. inhibition, % at 15 µM. actives 1.1% (n = 330,000); in the data active = inhibition above about 15%
ERAP1 HTS inh – blocks human ERAP1 aminopeptidase activity; Q9NZ08; recombinant ERAP1, Leu-AMC fluorescence, 60 min; inhibition, % at 10.7 µM; actives 0.15% (n = 340,000); AID 652197;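 active = mean replicate inhibition of at least 30%, or all replicates individually reaching that 30% level; inactive = mean below 30% and not every replicate reaching it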;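 also: 0% = neutral control wells and 100% = L-leucinethiol positive control wells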
S100A4 inh HTS – S100A4-myosin IIA interaction inhibition | P26447 | S100A4/TAMRA-MyoIIA peptide fluorescence polarization | inhibition, % at 10.7 µM | actives 0.14% (n = 360,000) | AID 652163;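 active = mean inhibition of at least 70% across replicates, with every replicate also reaching that level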
Target sequence (P26447 whole entry, looked up): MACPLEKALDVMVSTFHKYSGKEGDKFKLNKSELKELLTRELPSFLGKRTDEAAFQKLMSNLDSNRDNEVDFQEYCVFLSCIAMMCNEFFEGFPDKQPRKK
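Test system: S100A4 monomer protein; Medium: HEPES pH 7.2 with CaCl2, KCl, NaCl, DTT, Triton; Probe or stimulus: TAMRA-labelled myosin IIA heavy-chain peptide probe, 5 nM; Doses: one dose per compound; Times: polarization read 5 min after assay mix addition, stable 5–60 min; Benchmarks: neutral control DMSO, positive control TFP.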
E-selectin induc – E-selectin induction on HUVECs. P16581. HUVEC E-selectin immunofluorescence imaging; normalized: neutral wells 0, TNF-alpha wells 100. activation, % at 7.58 µM. actives 0.37% (n = 260,000);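 active = mean E-selectin-positive cell signal at least 10% of the positive control, reached in at least 60% of replicates, without over 20% cell loss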
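Read-out basis: % PE-positive cells; Test system: HUVEC primary endothelial cells; Technique: immunofluorescence imaging; Dosing: single-point compound dose.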
Ecoli rRNA inh – inhibitors of bacterial rRNA selective over humanized ribosomes | GFP signal change (wild-type ribosome), % (test concentration not listed) | actives 1.6% (n = 350,000) | AID 720706 | E. coli WT GFP vs humanized-ribosome RFP mutants, fluorescence, 24 h; active compounds read low; DMSO median 0, no signal -100;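 active = significant combined selectivity score with lowered wild-type GFP, culture density cut under 30%, mutant RFP and density less affected; inactive = any of these conditions unmet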
MLL AF4-AF9 inh – MLL-AF4/AF9 protein interaction inhibition | P42568 | AlphaScreen, biotin-AF4 peptide binding to FLAG-AF9 | inhibition, % at 10 µM | actives 0.47% (n = 350,000) | AID 651704;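 active = every replicate reaching a set inhibition limit, whatever the replicate mean, cut at about 25% in these data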;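 also: 0% = plate neutral control median and 100% = total signal loss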
Target sequence (P42568 whole entry, looked up): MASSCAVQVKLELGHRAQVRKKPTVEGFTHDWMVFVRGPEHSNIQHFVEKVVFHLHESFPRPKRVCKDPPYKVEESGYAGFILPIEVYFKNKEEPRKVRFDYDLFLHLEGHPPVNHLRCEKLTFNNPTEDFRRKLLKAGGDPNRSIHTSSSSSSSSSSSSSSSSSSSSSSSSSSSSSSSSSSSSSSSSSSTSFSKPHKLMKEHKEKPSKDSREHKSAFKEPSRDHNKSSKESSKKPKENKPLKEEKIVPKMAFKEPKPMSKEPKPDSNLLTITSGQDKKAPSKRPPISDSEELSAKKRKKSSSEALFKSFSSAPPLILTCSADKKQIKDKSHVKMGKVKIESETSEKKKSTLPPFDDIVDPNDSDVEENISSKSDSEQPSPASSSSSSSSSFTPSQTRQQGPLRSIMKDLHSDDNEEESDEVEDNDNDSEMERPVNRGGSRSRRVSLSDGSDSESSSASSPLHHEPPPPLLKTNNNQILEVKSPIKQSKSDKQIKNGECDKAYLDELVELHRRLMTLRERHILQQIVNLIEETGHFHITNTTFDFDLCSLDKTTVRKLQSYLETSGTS
* = called active by the depositor; . = not tested or not shown; ! = not confirmed by another sample. In the library only some 3.4% were active in any assay of this set; here they are far more common.

SMILES | SIRT5 block | ERAP1 HTS inh | S100A4 inh HTS | E-selectin induc | Ecoli rRNA inh | MLL AF4-AF9 inh
O=C(c1ccccn1)N1C[C@H]2[C@@H](c3ccccc31)[C@H](CO)N2C(=O)C1CC1 | -1 | 0 | -10 | 0 | 4 | -2
CCN(CC)CCNC(=O)c1cc2c(=O)n(CC)c3ccccc3c2s1 | -23 | -4 | -4 | 63* | 6 | 2
CNc1ccc(Br)cc1C(O)c1ccccc1 (centres undefined) | 37* | 6 | -6 | 0 | -1 | -1
O=C1Nc2ccc(F)cc2C12Nc1ccccc1-c1nnc(SCc3ccccc3)nc1O2 (centres undefined) | 5 | -3 | -3 | . | -17* | 5
CCCn1c(=S)[nH]c2cc(C(=O)N(CCO)Cc3ccccc3)ccc2c1=O | -1 | 2 | -2 | . | -30* | 0
COC(=O)C1=C(C)N(CC(C)C)C(=S)NC1c1cccc(OC)c1 (centres undefined) | 29* | 1 | -11 | 0 | -24 | .
CC(c1ccccc1)n1c(Cn2ncc3ccccc3c2=O)n[nH]c1=S (centres undefined) | 0 | . | 0 | 0 | -9 | -10
COc1ccc(-c2nc(-c3ccc(O)cc3O)cs2)cc1OC | 2 | -3 | 3 | 0 | . | 10
COc1ccc(-c2c(-c3ccccc3)c(C(=O)C(=O)NCCCN(C)C)n3ccc4cc(OC)c(OC)cc4c23)cc1OC | -5 | -1 | -8 | 1 | -7 | 38*
CCCCOc1ccc(C(O)C(CN2CCOCC2)c2ccccc2)cc1 (centres undefined) | 15* | -7 | -4 | . | 1 | 4
COC(=O)/C=C/c1ccc(-n2ccnc2)cc1 | -4 | 2 | 2 | . | -30* | -6
COc1ccc(CN2C[C@H](O)COC[C@@H]3O[C@H](CC(=O)NCCN4CCCC4)CC[C@H]32)cc1 | -5 | 1 | -13 | 0 | 10 | 6
O=C(CN1C(=O)COc2ccccc21)NNC(=O)Nc1ccccc1F | 26* | -1 | -1 | 0 | 3 | 3
CN(Cc1ccccc1)C(=O)c1ncn(C)c1C(=O)N(C)Cc1ccccc1 | -3 | 31* | 57 | 0 | 15 | -6
Nc1[nH]c(C(=O)c2ccccc2)c(-c2ccccc2[N+](=O)[O-])c1C(=O)NCCc1c[nH]c2ccccc12 | . | 1 | -3 | 0 | -38* | -4
COC(=O)C(Cc1ccc(O)cc1)NC(=O)C12CC3CC(CC(C3)C1)C2 (centres undefined) | . | 0 | 1 | . | 8 | 1
CC1=C(N2CCOCC2)CCC1=O | . | . | 85* | 0 | 10 | -1
O=C(Nc1ccccc1F)N[C@H]1CC[C@H](CCNC(=O)C2CCC2)O[C@H]1CO | 3 | 1 | 7 | 2 | 0 | -1
C[C@H](CO)N1C[C@H](C)[C@H](CN(C)S(=O)(=O)c2ccc(F)cc2)Oc2cc(C3=CCCCC3)ccc2S1(=O)=O | 32* | 0 | 8 | 0 | 5 | 0
NS(=O)(=O)c1cccc(NC(=O)CSc2nc3ccc(Cl)cc3[nH]2)c1 | 0 | -7 | 4 | 10 | -37* | 0
C[C@@H]1CN([C@H](C)CO)C(=O)c2cc(NC(=O)Nc3ccccc3)ccc2O[C@@H](C)CCCCO[C@H]1CN(C)S(=O)(=O)c1cccs1 | 2 | 0 | -1 | . | 6 | 2
C[C@@H]1CN([C@@H](C)CO)C(=O)Cc2cc(NC(=O)Cn3cnnn3)ccc2O[C@H]1CN(C)Cc1ccc(C(=O)Nc2ccccc2N)cc1 | 5 | -2 | 9 | 1 | -4 | 2
C[C@@H]1CN([C@@H](C)CO)C(=O)Cc2cc(NC(=O)C3CC3)ccc2O[C@H]1CN(C)C(=O)Nc1ccccc1 | 0 | 2 | 7 | -12 | -1 | -1
COc1ccccc1CNc1ccc(Br)cn1 | -2 | -2 | -4 | 0 | -29* | 1
CC(=O)Nc1ncc2c(n1)CC(c1ccco1)CC2=O (centres undefined) | 16* | -2 | 1 | . | . | .
SMILES | SIRT5 block | ERAP1 HTS inh | S100A4 inh HTS | E-selectin induc | Ecoli rRNA inh | MLL AF4-AF9 inh
O=C(C[C@@H]1CC[C@@H]2[C@H](COC[C@H](O)CN2C(=O)c2ccccc2)O1)Nc1ccc(-c2ccccc2)cc1 | 3 | 0 | 2 | 0 | 0 | 0
COc1ccc(CN(C)C[C@H]2Oc3ccc(NS(=O)(=O)c4ccccc4)cc3C(=O)N([C@@H](C)CO)C[C@@H]2C)cc1 | 1 | 0 | 1 | 5 | -4 | 0
O=C(CSc1nc2ccc(Cl)cc2[nH]1)c1cccs1 | -1 | 5 | -5 | . | -25* | -10
COc1ccc(NC(=O)Nc2cccc3c2O[C@H](CN(C)C(=O)NC2CCCCC2)[C@H](C)CN([C@H](C)CO)C3=O)cc1 | 5 | -1 | 0 | 32* | -2 | 5
Cc1cc(C)n(CC(=O)NNC(=O)COc2ccc(F)cc2Br)n1 | -1 | 1 | 0 | . | 3 | 0
C[C@@H]1CN([C@@H](C)CO)C(=O)c2cc(-c3ccccc3)cnc2O[C@H]1CN(C)C(=O)NC1CCCC1 | 0 | 3 | 0 | 0 | 1 | -1
C=CCOc1ccc(C2C3=C(CCCC3=O)N(CC(=O)O)C3=C2C(=O)CCC3)cc1OCC | 4 | 4 | 2 | . | 3 | -12
COc1ccccc1C(=O)N1C[C@H]2[C@@H](c3ccccc31)[C@@H](CO)N2C(=O)Nc1ccccc1 | 3 | 1 | -3 | 0 | -9 | 1
COc1ccc(S(=O)(=O)N(CC(=O)NC2CCCC2)c2ccccc2OC)cc1 | -4 | 6 | 4 | . | -29* | -14
COc1ccc2c3c([nH]c2c1)[C@@H](CO)N(C(=O)CN(C)C)CC31CN(C(=O)c2ccncc2)C1 | . | -7 | 7 | 0 | 3 | -2
COCCN(C[C@@H]1[C@@H](c2ccccc2)[C@H](CO)N1C(C)=O)C(=O)c1cccnc1 | 16* | 0 | -10 | 2 | 6 | 1
C[C@H](CO)N1C[C@H](C)[C@@H](CN(C)Cc2ccc3c(c2)OCO3)Oc2c(NS(=O)(=O)c3ccc(Cl)cc3)cccc2C1=O | -1 | 1 | 8 | 0 | -2 | 0
CCOC(=O)C1Nc2ccc(C(=O)O)cc2C2C=CCC12 (centres undefined) | 14 | 20 | -8 | . | 12 | 1
C[C@@H]1CN([C@@H](C)CO)C(=O)Cc2cc(NS(C)(=O)=O)ccc2O[C@H]1CN(C)CC1CCCCC1 | -2 | 3 | 19 | 0 | -13 | 1
COC(=O)c1cccc(NC(=O)c2ccc(OC)c(Cl)c2)c1 | -1 | 2 | -4 | -1 | -30* | -1
CCn1nc(NS(=O)(=O)c2ccccc2[N+](=O)[O-])c2cc3cccc(C)c3nc21 | -1 | 3 | -3 | . | -4 | -2
O=C(C=Cc1cccc(O)c1)c1ccccc1O | -3 | 1 | -1 | 0 | -35 | 10

Screening results deposited in PubChem BioAssay by Broad Institute.
